Converted amounts (≈) assume the structure as drawn.
Key:
[1] = system: Staphylococcus epidermidis; test: Antibacterial activity against Staphylococcus epidermidis ATCC 12228 assessed as diameter of inhibition zone by CLSI based disc-diffusion method; type: functional
How it was run: (§1)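 Strains were stored at −80 °C, then subcultured twice on tryptic soy agar for 24–48 h at 30 °C before the disc-diffusion test. The result was recorded as the inhibition-zone diameter.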

[2] = Selectivity ratio of IC50 for cytotoxicity against human MRC5 cells assessed as inhibition of cell growth to MIC for antibacterial activity against methicillin-resistant Staphylococcus aureus NMI 1991 K assessed as inhibition of microbial growth by broth-microdilution method; type: toxicity, cell-based
[3] = Selectivity ratio of IC50 for cytotoxicity against human MRC5 cells assessed as inhibition of cell growth to MIC for antibacterial activity against methicillin-resistant Staphylococcus aureus NMI 664 K assessed as inhibition of microbial growth by broth-microdilution method; type: toxicity, cell-based
Candida parapsilosis = test: Antifungal activity against Candida parapsilosis ATCC 22019 assessed as fungal growth inhibition by broth-microdilution method; type: functional; conditions: Lodderomyces parapsilosis
How it was run: (§2)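 Yeasts were stored at −80 °C and subcultured twice on Sabouraud dextrose agar (24–48 h, 30 °C) to confirm viability. Growth inhibition was then measured as MIC by broth microdilution.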

[4] = Selectivity ratio of IC50 for cytotoxicity against human MRC5 cells assessed as inhibition of cell growth to MIC for antibacterial activity against methicillin-resistant Staphylococcus aureus NMI 1576 K assessed as inhibition of microbial growth by broth-microdilution method; type: toxicity, cell-based
Candida tropicalis [5] = test: Antifungal activity against Candida tropicalis IBA 171 assessed as fungal growth inhibition by broth-microdilution method; type: functional; how it was run: as §2
[6] = Selectivity ratio of IC50 for cytotoxicity against human MRC5 cells assessed as inhibition of cell growth to MIC for antibacterial activity against methicillin-resistant Staphylococcus aureus NMI 1712 K assessed as inhibition of microbial growth by broth-microdilution method; type: toxicity, cell-based
[7] = system: Meyerozyma guilliermondii; test: Antifungal activity against Candida guilliermondii IBA 155 assessed as fungal growth inhibition by broth-microdilution method; type: functional; how it was run: as §2
Candida tropicalis [8] = test: Antifungal activity against Candida tropicalis ATCC 750 assessed as fungal growth inhibition by broth-microdilution method; type: functional; how it was run: as §2
Candida albicans = test: Antifungal activity against Candida albicans ATCC 90028 assessed as fungal growth inhibition by broth-microdilution method; type: functional; how it was run: as §2
[9] = Selectivity ratio of IC50 for cytotoxicity against human MRC5 cells assessed as inhibition of cell growth to MIC for antibacterial activity against methicillin-resistant Staphylococcus aureus NMI 2541 K assessed as inhibition of microbial growth by broth-microdilution method; type: toxicity, cell-based
[10] = Selectivity ratio of IC50 for cytotoxicity against human MRC5 cells assessed as inhibition of cell growth to MIC for antibacterial activity against methicillin-resistant Staphylococcus aureus ATCC 43300 assessed as inhibition of microbial growth; type: toxicity, cell-based
Saccharomyces cerevisiae = test: Antifungal activity against Saccharomyces cerevisiae ATCC 9763 assessed as fungal growth inhibition by broth-microdilution method; type: functional; how it was run: as §2
Bacillus subtilis = test: Antibacterial activity against Bacillus subtilis ATCC 6633 assessed as diameter of inhibition zone by CLSI based disc-diffusion method; type: functional; how it was run: as §1
Pichia kudriavzevii = test: Antifungal activity against Candida krusei ATCC 6258 assessed as fungal growth inhibition by broth-microdilution method; type: functional; how it was run: as §2
Enterococcus faecium = test: Antibacterial activity against Enterococcus faecium ATCC 6057 assessed as diameter of inhibition zone by CLSI based disc-diffusion method; type: functional; how it was run: as §1
Staphylococcus aureus = test: Antibacterial activity against methicillin-resistant Staphylococcus aureus ATCC 43300 assessed as diameter of inhibition zone by CLSI based disc-diffusion method; type: functional
How it was run: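 Disc-diffusion on standard strain subcultured twice on tryptic soy agar (24–48 h, 30 °C) after storage at −80 °C; inhibition zone diameter read; linezolid disc (0.03 mg) as reference.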

Enterococcus faecalis = test: Antibacterial activity against Enterococcus faecalis ATCC 29212 assessed as diameter of inhibition zone by CLSI based disc-diffusion method; type: functional; how it was run: as §1

SMILES	diameter of the inhibition zone (DIZ) [1]	diameter of the inhibition zone (DIZ) (Bacillus subtilis)	diameter of the inhibition zone (DIZ) (Enterococcus faecium)	diameter of the inhibition zone (DIZ) (Staphylococcus aureus)	diameter of the inhibition zone (DIZ) (Enterococcus faecalis)	further results
C[Si]1(C)OB(O)c2ccc(SC(=O)c3ccc(C(F)(F)F)cc3)c(F)c21	16 mm	15 mm	12 mm	–	–	selectivity ratio [2]: 4.5; selectivity ratio [3]: 8.9; MIC (Candida parapsilosis): > 12.5 µg/mL; selectivity ratio [4]: 4.5; MIC (Candida tropicalis [5]): > 12.5 µg/mL; selectivity ratio [6]: 8.9; MIC [7]: > 12.5 µg/mL; MIC (Candida tropicalis [8]): > 12.5 µg/mL; MIC (Candida albicans): > 12.5 µg/mL; selectivity ratio [9]: 8.9; selectivity ratio [10]: 8.9; MIC (Saccharomyces cerevisiae): 6.25 µg/mL (≈ 15.6 µM); MIC (Pichia kudriavzevii): > 12.5 µg/mL
C[Si]1(C)OB(O)c2cc(F)c(SCCC(=O)OCCCCCC[n+]3ccccc3)c(F)c21.O=S(=O)([O-])C(F)(F)F	–	–	–	17 mm	–	–
C[Si]1(C)OB(O)c2cc(F)c(S)c(F)c21	24 mm	22 mm	24 mm	–	–	–
Cc1cc(NC(=O)CCSc2c(F)cc3c(c2F)[Si](C)(C)OB3O)no1	13 mm	17 mm	14 mm	14 mm	12 mm	–
C[Si]1(C)OB(O)c2ccc(SC3CC(=O)N(c4ccc(Br)c(C(F)(F)F)c4)C3=O)c(F)c21 (stereo unspecified)	–	–	–	–	17 mm	MIC (Candida parapsilosis): > 12.5 µg/mL; MIC (Candida tropicalis [5]): > 12.5 µg/mL; MIC [7]: > 12.5 µg/mL; MIC (Candida tropicalis [8]): > 12.5 µg/mL; MIC (Candida albicans): > 12.5 µg/mL; selectivity ratio [10]: 5.6; MIC (Pichia kudriavzevii): > 12.5 µg/mL
C[Si]1(C)OB(O)c2cc(F)c(SCCC(=O)Nc3cnccn3)c(F)c21	22 mm	19 mm	15 mm	25 mm	13 mm	–
C[Si]1(C)OB(O)c2ccc(SCCS(=O)(=O)c3ccccc3)c(F)c21	22 mm	21 mm	–	–	15 mm	–
C[Si]1(C)OB(O)c2cc(F)c(S(=O)(=O)Nc3ccc(F)cc3)c(F)c21	19 mm	–	–	16 mm	–	selectivity ratio [10]: 0.7
C[Si]1(C)OB(O)c2cc(F)c(SCCC(=O)N3CCOCC3)c(F)c21	19 mm	14 mm	–	–	–	–
C[Si]1(C)OB(O)c2cc(F)c(SCCC(N)=O)c(F)c21	19 mm	15 mm	12 mm	–	12 mm	–
C[Si]1(C)OB(O)c2cc(F)c(S(=O)(=O)Cl)c(F)c21	13 mm	15 mm	–	–	–	–
CC(=O)NC[C@H]1CN(c2ccc(N3CCOCC3)c(F)c2)C(=O)O1 [LINEZOLID]	26 mm	30 mm	14 mm	–	15 mm	–

From ChEMBL document CHEMBL5532704, “Exploiting thiol-functionalized benzosiloxaboroles for achieving diverse substitution patterns - synthesis, characterization and biological evaluation of promising antibacterial agents” (RSC Med Chem, 2024)
